Measured values taken from ChEMBL document CHEMBL4382192, “Discovery of a potent dual ALK and EGFR T790M inhibitor” (Eur J Med Chem, 2017).

How the values were obtained:
[1] = target: Bone morphogenetic protein receptor type-1A (Homo sapiens) (UniProt P36894); test: Binding affinity to wild-type human partial length BMPR1A (Q214 to I532 residues) expressed in bacterial expression system assessed as residual binding level at 1 uM by Kinomescan method relative to control
[2] = target: Dual specificity mitogen-activated protein kinase kinase 7 (Homo sapiens) (UniProt O14733); test: Binding affinity to wild-type human full length MKK7 (M1 to R419 residues) expressed in mammalian expression system assessed as residual binding level at 1 uM by Kinomescan method relative to control
Procedure, shortened: (§1)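 Single-point kinome-wide KINOMEscan binding panel, test compound at 1 μM, run by the provider's standard protocol.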

[3] = target: Ephrin type-A receptor 6 (Homo sapiens) (UniProt Q9UF33); test: Binding affinity to wild-type human partial length EPHA6 (Y700 to E1046 residues) expressed in bacterial expression system assessed as residual binding level at 1 uM by Kinomescan method relative to control
[4] = target: Serine/threonine-protein kinase haspin (Homo sapiens) (UniProt Q8TF76); test: Binding affinity to wild-type human partial length HASPIN (I452 to K798 residues) expressed in mammalian expression system assessed as residual binding level at 1 uM by Kinomescan method relative to control
[5] = target: Mitogen-activated protein kinase kinase kinase 15 (Homo sapiens) (UniProt Q6ZN16); test: Binding affinity to wild-type human partial length MAP3K15 (T625 to L932 residues) expressed in mammalian expression system assessed as residual binding level at 1 uM by Kinomescan method relative to control
[6] = target: LIM domain kinase 2 (Homo sapiens) (UniProt P53671); test: Binding affinity to wild-type human full length LIMK2 (M1 to P638 residues) expressed in bacterial expression system assessed as residual binding level at 1 uM by Kinomescan method relative to control; procedure, shortened: as §1
[7] = target: Serine/threonine-protein kinase SIK3 (Homo sapiens) (UniProt Q9Y2K2); test: Binding affinity to wild-type human partial length QSK (A90 to L395 residues) expressed in mammalian expression system assessed as residual binding level at 1 uM by Kinomescan method relative to control
[8] = target: Macrophage-stimulating protein receptor (Homo sapiens) (UniProt Q04912); test: Binding affinity to wild-type human partial length MST1R (I1057 to L1363 residues) expressed in bacterial expression system assessed as residual binding level at 1 uM by Kinomescan method relative to control
[9] = target: Phosphatidylinositol 3-kinase C2 domain-containing subunit gamma (Homo sapiens) (UniProt O75747); test: Binding affinity to wild-type human partial length PIK3C2G (M1 to I1446 residues) expressed in mammalian expression system assessed as residual binding level at 1 uM by Kinomescan method relative to control
[10] = target: Serine/threonine-protein kinase Nek7 (Homo sapiens) (UniProt Q8TDX7); test: Binding affinity to wild-type human full length NEK7 (M1 to S302 residues) expressed in bacterial expression system assessed as residual binding level at 1 uM by Kinomescan method relative to control; procedure, shortened: as §1
[11] = target: Casein kinase I isoform delta (Homo sapiens) (UniProt P48730); test: Binding affinity to wild-type human full length CSNK1D (M1 to K409 residues) expressed in bacterial expression system assessed as residual binding level at 1 uM by Kinomescan method relative to control
[12] = test system: Tyrosine-protein kinase ABL1 (Homo sapiens), P00519 [F317I]; test: Binding affinity to human phosphorylated ABL1 F317I mutant (S229 to K512 residues) expressed in mammalian expression system assessed as residual binding level at 1 uM by Kinomescan method relative to control
Procedure, shortened: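 Kinome-wide selectivity panel run by the KINOMEscan method, with the test compound at a single concentration of 1 μM. Wild-type and mutant kinases were profiled in the same screen.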

[13] = target: cGMP-dependent protein kinase 2 (Homo sapiens) (UniProt Q13237); test: Binding affinity to wild-type human partial length PRKG2 (S422 to F762 residues) expressed in mammalian expression system assessed as residual binding level at 1 uM by Kinomescan method relative to control
[14] = target: Myosin light chain kinase (Homo sapiens) (UniProt Q32MK0); test: Binding affinity to wild-type human partial length MLCK (D488 to K800 residues) expressed in bacterial expression system assessed as residual binding level at 1 uM by Kinomescan method relative to control
[15] = target: Cyclin-dependent kinase 11A (Homo sapiens) (UniProt Q9UQ88); test: Binding affinity to wild-type human partial length CDC2L2 (D391 to K730 residues) expressed in bacterial expression system assessed as residual binding level at 1 uM by Kinomescan method relative to control
[16] = target: MAP/microtubule affinity-regulating kinase 3 (Homo sapiens) (UniProt P27448); test: Binding affinity to wild-type human full length MARK3 (M1 to L729 residues) expressed in bacterial expression system assessed as residual binding level at 1 uM by Kinomescan method relative to control; procedure, shortened: as §1
[17] = target: Serine/threonine-protein kinase 24 (Homo sapiens) (UniProt Q9Y6E0); test: Binding affinity to wild-type human partial length MST3 (A30 to S311 residues) expressed in bacterial expression system assessed as residual binding level at 1 uM by Kinomescan method relative to control
[18] = target: Dual specificity mitogen-activated protein kinase kinase 6 (Homo sapiens) (UniProt P52564); test: Binding affinity to wild-type human partial length MEK6 (K36 to D334 residues) expressed in bacterial expression system assessed as residual binding level at 1 uM by Kinomescan method relative to control
[19] = target: Ephrin type-B receptor 6 (Homo sapiens) (UniProt O15197); test: Binding affinity to wild-type human partial length EPHB6 (Q634 to P948 residues) expressed in mammalian expression system assessed as residual binding level at 1 uM by Kinomescan method relative to control
[20] = target: Death-associated protein kinase 2 (Homo sapiens) (UniProt Q9UIK4); test: Binding affinity to wild-type human full length DAPK2 (M1 to S370 residues) expressed in bacterial expression system assessed as residual binding level at 1 uM by Kinomescan method relative to control
[21] = target: Calcium-dependent protein kinase 1 (Plasmodium falciparum) (UniProt P62344); test: Binding affinity to wild-type Plasmodium falciparum full length CDPK1 (M1 to S524 residues) expressed in mammalian expression system assessed as residual binding level at 1 uM by Kinomescan method relative to control
[22] = target: Serine/threonine-protein kinase 33 (Homo sapiens) (UniProt Q9BYT3); test: Binding affinity to wild-type human full length STK33 (M1 to L514 residues) expressed in bacterial expression system assessed as residual binding level at 1 uM by Kinomescan method relative to control
[23] = target: Serine/threonine-protein kinase RIO2 (Homo sapiens) (UniProt Q9BVS4); test: Binding affinity to wild-type human partial length RIOK2 (M1 to D313 residues) expressed in mammalian expression system assessed as residual binding level at 1 uM by Kinomescan method relative to control
[24] = target: Cyclin-dependent kinase 13 (Homo sapiens) (UniProt Q14004); test: Binding affinity to wild-type human partial length CDC2L5 (H675 to S1054 residues) expressed in mammalian expression system assessed as residual binding level at 1 uM by Kinomescan method relative to control
Cyclin-dependent kinase 13 (Homo sapiens), sequence (Q14004 whole entry, looked up, the tested form may be a part): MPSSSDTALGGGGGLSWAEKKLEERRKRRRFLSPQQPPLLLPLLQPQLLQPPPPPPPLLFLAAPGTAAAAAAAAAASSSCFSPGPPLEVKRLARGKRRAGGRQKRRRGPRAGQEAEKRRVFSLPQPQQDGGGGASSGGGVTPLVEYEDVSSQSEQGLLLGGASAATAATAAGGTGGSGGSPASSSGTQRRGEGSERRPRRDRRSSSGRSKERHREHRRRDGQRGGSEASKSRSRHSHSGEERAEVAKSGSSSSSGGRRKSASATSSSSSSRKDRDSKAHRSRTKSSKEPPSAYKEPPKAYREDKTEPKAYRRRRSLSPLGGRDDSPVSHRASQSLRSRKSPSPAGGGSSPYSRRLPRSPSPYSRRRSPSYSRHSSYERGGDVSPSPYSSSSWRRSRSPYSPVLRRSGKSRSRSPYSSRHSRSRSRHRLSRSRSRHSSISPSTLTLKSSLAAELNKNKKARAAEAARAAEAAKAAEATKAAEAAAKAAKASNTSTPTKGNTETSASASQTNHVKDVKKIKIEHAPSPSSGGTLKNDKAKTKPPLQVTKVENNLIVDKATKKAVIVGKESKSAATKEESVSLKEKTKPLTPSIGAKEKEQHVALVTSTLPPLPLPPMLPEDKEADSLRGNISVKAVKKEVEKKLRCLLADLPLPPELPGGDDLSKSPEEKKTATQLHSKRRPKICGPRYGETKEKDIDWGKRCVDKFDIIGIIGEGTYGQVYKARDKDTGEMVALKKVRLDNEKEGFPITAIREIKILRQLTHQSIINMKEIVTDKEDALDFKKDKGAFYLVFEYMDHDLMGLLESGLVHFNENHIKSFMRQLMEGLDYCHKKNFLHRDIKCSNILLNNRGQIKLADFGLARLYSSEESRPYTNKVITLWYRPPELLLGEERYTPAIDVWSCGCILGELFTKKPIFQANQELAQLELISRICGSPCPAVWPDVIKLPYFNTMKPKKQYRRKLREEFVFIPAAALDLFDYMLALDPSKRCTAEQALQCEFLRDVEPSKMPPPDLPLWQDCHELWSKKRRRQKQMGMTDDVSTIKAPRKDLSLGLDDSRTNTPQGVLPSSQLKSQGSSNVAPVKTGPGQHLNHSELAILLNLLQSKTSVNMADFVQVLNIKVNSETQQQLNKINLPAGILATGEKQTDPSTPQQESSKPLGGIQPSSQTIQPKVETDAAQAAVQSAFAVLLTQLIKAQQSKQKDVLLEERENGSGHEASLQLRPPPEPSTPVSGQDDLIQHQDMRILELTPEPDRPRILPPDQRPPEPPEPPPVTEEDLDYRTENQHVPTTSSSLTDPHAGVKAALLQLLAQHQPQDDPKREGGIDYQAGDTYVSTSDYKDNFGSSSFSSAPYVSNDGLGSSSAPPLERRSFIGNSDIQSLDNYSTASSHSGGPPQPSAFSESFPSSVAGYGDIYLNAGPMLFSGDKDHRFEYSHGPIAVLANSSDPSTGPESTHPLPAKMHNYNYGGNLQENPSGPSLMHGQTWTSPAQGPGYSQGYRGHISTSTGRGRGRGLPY

Casein kinase I isoform delta (Homo sapiens), sequence (P48730 whole entry, looked up, the tested form may be a part, canonical isoform): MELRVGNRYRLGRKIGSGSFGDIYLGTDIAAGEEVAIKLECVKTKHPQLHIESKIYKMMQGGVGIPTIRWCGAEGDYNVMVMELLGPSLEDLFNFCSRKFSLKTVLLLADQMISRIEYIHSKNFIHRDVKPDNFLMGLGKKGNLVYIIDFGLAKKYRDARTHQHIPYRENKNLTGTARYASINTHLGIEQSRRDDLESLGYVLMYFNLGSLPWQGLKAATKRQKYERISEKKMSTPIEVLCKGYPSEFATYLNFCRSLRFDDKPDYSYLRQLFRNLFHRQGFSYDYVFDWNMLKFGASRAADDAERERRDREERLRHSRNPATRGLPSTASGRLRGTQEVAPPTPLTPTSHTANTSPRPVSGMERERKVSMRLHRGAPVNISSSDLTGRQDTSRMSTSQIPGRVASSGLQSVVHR
Mitogen-activated protein kinase kinase kinase 15 (Homo sapiens), sequence (Q6ZN16 whole entry, the tested form may be a part): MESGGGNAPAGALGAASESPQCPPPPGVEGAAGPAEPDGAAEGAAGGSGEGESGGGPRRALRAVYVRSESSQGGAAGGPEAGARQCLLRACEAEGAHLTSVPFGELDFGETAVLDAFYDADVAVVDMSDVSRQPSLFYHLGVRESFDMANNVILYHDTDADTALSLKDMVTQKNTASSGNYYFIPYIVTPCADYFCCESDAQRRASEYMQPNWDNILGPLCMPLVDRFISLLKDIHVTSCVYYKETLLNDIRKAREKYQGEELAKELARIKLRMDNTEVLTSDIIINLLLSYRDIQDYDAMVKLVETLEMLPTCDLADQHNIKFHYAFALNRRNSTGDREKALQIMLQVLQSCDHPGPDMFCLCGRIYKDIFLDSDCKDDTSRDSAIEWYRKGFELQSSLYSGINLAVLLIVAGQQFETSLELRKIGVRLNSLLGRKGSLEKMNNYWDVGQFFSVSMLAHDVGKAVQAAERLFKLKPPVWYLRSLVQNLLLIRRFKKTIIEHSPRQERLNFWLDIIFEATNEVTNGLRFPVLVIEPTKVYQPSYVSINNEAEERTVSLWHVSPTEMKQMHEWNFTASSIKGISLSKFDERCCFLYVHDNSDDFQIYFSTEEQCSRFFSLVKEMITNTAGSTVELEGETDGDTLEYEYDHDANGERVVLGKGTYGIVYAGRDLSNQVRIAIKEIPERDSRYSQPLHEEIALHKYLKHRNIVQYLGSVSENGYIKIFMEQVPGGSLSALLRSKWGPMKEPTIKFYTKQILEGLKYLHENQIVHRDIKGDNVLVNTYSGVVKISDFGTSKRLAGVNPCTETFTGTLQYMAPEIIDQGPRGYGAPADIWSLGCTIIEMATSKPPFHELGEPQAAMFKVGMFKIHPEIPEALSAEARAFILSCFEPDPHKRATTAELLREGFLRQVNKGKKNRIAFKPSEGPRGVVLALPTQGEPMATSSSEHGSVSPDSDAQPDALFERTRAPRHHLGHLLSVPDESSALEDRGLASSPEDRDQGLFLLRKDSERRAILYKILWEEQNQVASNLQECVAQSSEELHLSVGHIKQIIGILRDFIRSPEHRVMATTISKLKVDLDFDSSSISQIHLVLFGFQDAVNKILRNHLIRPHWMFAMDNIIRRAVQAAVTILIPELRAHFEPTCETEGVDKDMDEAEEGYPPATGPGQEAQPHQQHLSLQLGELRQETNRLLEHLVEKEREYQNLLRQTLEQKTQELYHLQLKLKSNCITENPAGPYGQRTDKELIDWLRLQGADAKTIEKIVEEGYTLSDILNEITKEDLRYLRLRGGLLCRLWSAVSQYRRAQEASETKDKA
Ephrin type-A receptor 6 (Homo sapiens), sequence (Q9UF33 whole entry, the tested form may be a part): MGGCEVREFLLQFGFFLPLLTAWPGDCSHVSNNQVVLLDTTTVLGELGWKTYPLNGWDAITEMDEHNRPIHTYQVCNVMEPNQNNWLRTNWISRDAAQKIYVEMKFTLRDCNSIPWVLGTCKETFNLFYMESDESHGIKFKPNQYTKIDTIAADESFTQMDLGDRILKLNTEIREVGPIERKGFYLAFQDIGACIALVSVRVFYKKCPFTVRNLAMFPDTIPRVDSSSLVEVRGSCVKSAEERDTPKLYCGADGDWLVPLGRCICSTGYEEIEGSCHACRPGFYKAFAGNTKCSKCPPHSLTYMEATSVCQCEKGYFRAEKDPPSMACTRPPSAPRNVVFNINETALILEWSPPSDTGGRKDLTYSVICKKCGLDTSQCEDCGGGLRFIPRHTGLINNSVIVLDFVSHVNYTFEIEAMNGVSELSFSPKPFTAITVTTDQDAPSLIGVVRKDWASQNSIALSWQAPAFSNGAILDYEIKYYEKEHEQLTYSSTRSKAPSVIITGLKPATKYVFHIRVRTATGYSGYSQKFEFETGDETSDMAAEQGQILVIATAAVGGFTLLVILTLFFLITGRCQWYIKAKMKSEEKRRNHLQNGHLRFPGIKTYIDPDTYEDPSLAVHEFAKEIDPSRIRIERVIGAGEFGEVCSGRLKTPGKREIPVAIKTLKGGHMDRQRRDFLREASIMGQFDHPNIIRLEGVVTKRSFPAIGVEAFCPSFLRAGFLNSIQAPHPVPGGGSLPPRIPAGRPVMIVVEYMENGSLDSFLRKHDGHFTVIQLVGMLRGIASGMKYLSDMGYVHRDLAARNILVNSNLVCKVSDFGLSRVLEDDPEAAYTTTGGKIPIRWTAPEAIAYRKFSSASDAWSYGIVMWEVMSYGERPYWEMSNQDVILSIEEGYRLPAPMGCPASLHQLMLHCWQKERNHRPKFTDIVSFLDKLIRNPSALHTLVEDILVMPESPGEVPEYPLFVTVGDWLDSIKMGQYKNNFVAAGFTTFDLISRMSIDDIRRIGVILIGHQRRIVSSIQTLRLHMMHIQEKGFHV
Serine/threonine-protein kinase RIO2 (Homo sapiens), sequence (Q9BVS4 whole entry, looked up, the tested form may be a part): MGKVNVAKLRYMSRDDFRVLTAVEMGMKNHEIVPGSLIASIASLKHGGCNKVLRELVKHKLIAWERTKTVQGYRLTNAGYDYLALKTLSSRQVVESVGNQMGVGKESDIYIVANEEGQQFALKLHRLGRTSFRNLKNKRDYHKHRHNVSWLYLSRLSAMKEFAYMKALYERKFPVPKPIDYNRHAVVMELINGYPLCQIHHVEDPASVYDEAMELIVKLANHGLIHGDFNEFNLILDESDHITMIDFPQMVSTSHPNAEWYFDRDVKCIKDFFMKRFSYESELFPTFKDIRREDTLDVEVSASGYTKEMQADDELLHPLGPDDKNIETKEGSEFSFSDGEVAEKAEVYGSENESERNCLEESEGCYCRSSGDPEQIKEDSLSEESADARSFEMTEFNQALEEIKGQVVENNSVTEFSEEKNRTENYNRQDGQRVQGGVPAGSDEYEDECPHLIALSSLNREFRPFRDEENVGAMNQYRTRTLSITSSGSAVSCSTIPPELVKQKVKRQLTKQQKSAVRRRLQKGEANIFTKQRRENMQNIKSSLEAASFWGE

C=CC(=O)Nc1cc(Nc2ncc(Cl)c(Nc3ccccc3S(=O)(=O)C(C)C)n2)c(OC)cc1N(C)CCN(C)C
Activity [1]: 65%
Activity [2]: 77%
Activity [3]: 49%
Activity [4]: 100%
Activity [5]: 45%
Activity [6]: 73%
Activity [7]: 61%
Activity [8]: 100%
Activity [9]: 69%
Activity [10]: 72%
Activity [11]: 82%
Activity [12]: 2.8%
Activity [13]: 79%
Activity [14]: 100%
Activity [15]: 78%
Activity [16]: 33%
Activity [17]: 39%
Activity [18]: 66%
Activity [19]: 15%
Activity [20]: 47%
Activity [21]: 93%
Activity [22]: 2%
Activity [23]: 93%
Activity [24]: 91%
